Laboratory results from ChEMBL document CHEMBL3351600, “Sulfur, selenium and tellurium pseudopeptides: synthesis and biological evaluation” (Bioorg Med Chem, 2014).
pIC50: −log10 of the molar value.

Tests used:
[1] = Growth inhibition of human HOP92 cells after 48 hrs; type: functional; conditions: HOP-92, 48 h
Summary of the method: (§1)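 NCI-60 human tumour cell line panel screen run at the US National Cancer Institute under its standard cytotoxicity protocol. It covers leukaemia, NSCLC, colon, CNS, melanoma, ovarian, renal, prostate and breast lines. An initial single-dose test was followed by five-dose testing with 48 h compound exposure.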

[2] = Growth inhibition of human OVCAR3 cells after 48 hrs; type: functional; conditions: OVCAR-3, 48 h; summary of the method: as §1
Pseudomonas aeruginosa = test: Antimicrobial activity against Pseudomonas aeruginosa assessed as inhibition at 20 ug/6 mm disk after 1 to 2 days by agar diffusion assay; type: functional
Summary of the method: (§2)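 Standard agar diffusion: 6-mm paper disks loaded with 20 µg of compound were placed on inoculated plates. Inhibition-zone diameter (mm) was read after 1 and 2 days of growth.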

TK-10 = test: Growth inhibition of human TK10 cells after 48 hrs; type: functional; conditions: TK-10, 48 h
Summary of the method: (§3)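 Run by the NCI 58-cell-line screen under its standard cytotoxicity protocol. Compounds were first tested at a single dose, then at five doses. Cells were exposed to compound for 48 h.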

T47D = test: Growth inhibition of human T47D cells after 48 hrs; type: functional; summary of the method: as §3
MDA-MB-468 = test: Growth inhibition of human MDA-MB-468 cells after 48 hrs; type: functional; conditions: MDA-MB-468, 48 h; summary of the method: as §1
[3] = Cytotoxicity against human fibroblasts assessed as cell viability after 24 hrs incubation by MTT assay; type: cell-based; conditions: Fibroblast
Summary of the method: (§4)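 Cell lines came from DSMZ; primary human fibroblasts served as non-cancer controls. Cells were grown in medium with 10% FCS, seeded at 50,000 cells/ml, and grown 2 days at 37 °C, 10% CO2. Serial dilutions were then added for 24 h. MTT (final 0.5 mg/ml) was added for 2 h. Formazan was pelleted, PBS-washed, dissolved in isopropanol/0.4% HCl and read at 590 nm. Two parallel experiments were run. IC50 was taken as the concentration giving 50% of untreated-control absorbance.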

M14 = test: Growth inhibition of human M14 cells after 48 hrs; type: functional; conditions: M14, 48 h; summary of the method: as §1
[4] = Growth inhibition of human EKVX cells after 48 hrs; type: functional; summary of the method: as §1
MDA-MB-231 = test: Growth inhibition of human MDA-MB-231 cells after 48 hrs; type: functional; conditions: MDA-MB-231, 48 h; summary of the method: as §1
[5] = Growth inhibition of human PC3 cells after 48 hrs; type: functional; conditions: PC-3, 48 h; summary of the method: as §1
[6] = Growth inhibition of human BT549 cells after 48 hrs; type: functional; conditions: BT-549, 48 h; summary of the method: as §1
[7] = Growth inhibition of human HCT15 cells after 48 hrs; type: functional; conditions: HCT-15, 48 h; summary of the method: as §1
[8] = Lipophilicity, log K of the compound by HPLC analysis
Candida albicans = test: Antimicrobial activity against Candida albicans assessed as inhibition at 20 ug/6 mm disk after 1 to 2 days by agar diffusion assay; type: functional; summary of the method: as §2
MDA-MB-435 = test: Growth inhibition of human MDA-MB-435 cells after 48 hrs; type: functional; conditions: MDA-MB-435, 48 h; summary of the method: as §1
[9] = Growth inhibition of human SF539 cells after 48 hrs; type: functional; conditions: SF-539, 48 h; summary of the method: as §1
Micrococcus luteus = test: Antimicrobial activity against Micrococcus luteus assessed as inhibition at 20 ug/6 mm disk after 1 to 2 days by agar diffusion assay; type: functional; summary of the method: as §2
[10] = Growth inhibition of human MOLT4 cells after 48 hrs; type: functional; conditions: MOLT-4, 48 h; summary of the method: as §1
[11] = Growth inhibition of human NCI-ADR-RES cells after 48 hrs; type: functional; summary of the method: as §1
A498 = test: Growth inhibition of human A498 cells after 48 hrs; type: functional; conditions: A498, 48 h; summary of the method: as §1
NCI-H522 = test: Growth inhibition of human NCI-H522 cells after 48 hrs; type: functional; conditions: NCI-H522, 48 h; summary of the method: as §1
HT-29 = test: Growth inhibition of human HT-29 cells after 48 hrs; type: functional; conditions: HT-29, 48 h; summary of the method: as §1
K562 = test: Growth inhibition of human K562 cells after 48 hrs; type: functional; conditions: K562, 48 h; summary of the method: as §1
U-251 = test: Growth inhibition of human U251 cells after 48 hrs; type: functional; conditions: U-251, 48 h; summary of the method: as §3
MCF7 [12] = test: Cytotoxicity against human MCF7 cells assessed as cell viability after 24 hrs incubation by MTT assay; type: functional, cell-based; conditions: MCF7, 24 h; summary of the method: as §4
[13] = Growth inhibition of human OVCAR5 cells after 48 hrs; type: functional; conditions: OVCAR-5, 48 h; summary of the method: as §1
ACHN = test: Growth inhibition of human ACHN cells after 48 hrs; type: functional; summary of the method: as §1
MCF7 [14] = test: Growth inhibition of human MCF7 cells after 48 hrs; type: functional; conditions: MCF7, 48 h; summary of the method: as §1
A-431 = test: Cytotoxicity against human A431 cells assessed as cell viability after 24 hrs incubation by MTT assay; type: functional, cell-based; conditions: A-431, 24 h; summary of the method: as §4
Klebsiella pneumoniae = test: Antimicrobial activity against Klebsiella pneumoniae assessed as inhibition at 20 ug/6 mm disk after 1 to 2 days by agar diffusion assay; type: functional; summary of the method: as §2
KM12 = test: Growth inhibition of human KM12 cells after 48 hrs; type: functional; conditions: KM12, 48 h; summary of the method: as §1
[15] = Growth inhibition of human SF295 cells after 48 hrs; type: functional; conditions: SF-295, 48 h; summary of the method: as §1
[16] = read-out: pLC50 (the source's name) (converted)

COc1ccc(N(CC(=O)NCCC[Te]c2ccccc2)C(=O)c2ccccc2)cc1
GI50 [1]: 4.07 µM | CC50 [1, 16]: 69.2 µM | TGI ([1]; read-out: pTGI (converted)): 10 µM | GI50 [2]: 5.75 µM | CC50 [2, 16]: 56.2 µM | TGI ([2]; read-out: pTGI (converted)): 20 µM | diameter of the inhibition zone (DIZ) (Pseudomonas aeruginosa): 9 mm | GI50 (TK-10): 3.89 µM | LC50 (TK-10): 69.2 µM | TGI (TK-10; read-out: pTGI (converted)): 11.5 µM | GI50 (T47D): 3.39 µM | LC50 (T47D): > 100 µM | TGI (T47D; read-out: pTGI (converted)): 21.4 µM | GI50 (MDA-MB-468): 4.27 µM | LC50 (MDA-MB-468): 56.2 µM | TGI (MDA-MB-468; read-out: pTGI (converted)): 17.8 µM | pIC50 [3]: 5.12 | GI50 (M14): 4.17 µM | CC50 (M14; [16]): 63.1 µM | TGI (M14; read-out: pTGI (converted)): 15.5 µM | GI50 [4]: 4.07 µM | CC50 [4, 16]: > 100 µM | TGI ([4]; read-out: pTGI (converted)): 5.25 µM | GI50 (MDA-MB-231): 2.63 µM | LC50 (MDA-MB-231): > 100 µM | TGI (MDA-MB-231; read-out: pTGI (converted)): 4.79 µM | GI50 [5]: 2.69 µM | LC50 [5]: > 100 µM | TGI ([5]; read-out: pTGI (converted)): 12.6 µM | GI50 [6]: 2.4 µM | LC50 (concentration killing 50% of cells) [6]: > 100 µM | TGI ([6]; read-out: pTGI (converted)): 8.71 µM | GI50 [7]: 2.95 µM | CC50 [7, 16]: > 100 µM | TGI ([7]; read-out: pTGI (converted)): 15.1 µM | log K [8]: -0.65 | diameter of the inhibition zone (DIZ) (Candida albicans): 0 mm | GI50 (MDA-MB-435): 8.13 µM | CC50 (MDA-MB-435; [16]): > 100 µM | TGI (MDA-MB-435; read-out: pTGI (converted)): 30.2 µM | GI50 [9]: 2.29 µM | CC50 [9, 16]: 28.8 µM | TGI ([9]; read-out: pTGI (converted)): 6.03 µM | diameter of the inhibition zone (DIZ) (Micrococcus luteus): 13 mm | GI50 [10]: 3.55 µM | CC50 [10, 16]: > 100 µM | TGI ([10]; read-out: pTGI (converted)): 16.6 µM | GI50 [11]: 3.24 µM | LC50 [11]: > 100 µM | TGI ([11]; read-out: pTGI (converted)): 10.7 µM | Retention_time: 0.89 min | GI50 (A498): 2.19 µM | LC50 (A498): 25.1 µM | TGI (A498; read-out: pTGI (converted)): 5.37 µM | GI50 (NCI-H522): 3.09 µM | CC50 (NCI-H522; [16]): 53.7 µM | TGI (NCI-H522; read-out: pTGI (converted)): 8.71 µM | GI50 (HT-29): 3.8 µM | CC50 (HT-29; [16]): > 100 µM | TGI (HT-29; read-out: pTGI (converted)): > 100 µM | GI50 (K562): 5.13 µM | CC50 (K562; [16]): > 100 µM | TGI (K562; read-out: pTGI (converted)): > 100 µM | GI50 (U-251): 2.82 µM | CC50 (U-251; [16]): 74.1 µM | TGI (U-251; read-out: pTGI (converted)): 9.33 µM | pIC50 (MCF7 [12]): 4.57 | GI50 [13]: 3.8 µM | LC50 [13]: 52.5 µM | TGI ([13]; read-out: pTGI (converted)): 11.5 µM | GI50 (ACHN): 3.16 µM | LC50 (ACHN): 39.8 µM | TGI (ACHN; read-out: pTGI (converted)): 9.55 µM | GI50 (MCF7 [14]): 3.16 µM | LC50 (concentration killing 50% of cells) (MCF7 [14]): 75.9 µM | TGI (MCF7 [14]; read-out: pTGI (converted)): 10.7 µM | pIC50 (A-431): 5.30 | diameter of the inhibition zone (DIZ) (Klebsiella pneumoniae): 12 mm | GI50 (KM12): 3.16 µM | CC50 (KM12; [16]): 46.8 µM | TGI (KM12; read-out: pTGI (converted)): 11.7 µM | GI50 [15]: 1.7 µM | CC50 [15, 16]: > 100 µM | TGI ([15]; read-out: pTGI (converted)): 8.13 µM
